From ChEMBL document CHEMBL2346536, “Biscatecholate-monohydroxamate mixed ligand siderophore-carbacephalosporin conjugates are selective sideromycin antibiotics that target Acinetobacter baumannii” (2013)
Values after ≈ are worked out from the molar mass of the structure shown. Active and inactive are the calls of the source. The rule behind the calls is not given here.

How the values were obtained:
[1] = test system: Escherichia coli; assay: Antibacterial activity against Escherichia coli ATCC 25922 after 18 hrs by broth microdilution method; type: functional; details: ATCC 25922, 18 h
Outline: (§1)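 Broth microdilution MICs per CLSI guidelines, read by visual end point; each compound tested in triplicate.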

[2] = test system: Klebsiella aerogenes; assay: Antibacterial activity against Enterobacter aerogenes ATCC 35029 after 18 hrs by broth microdilution method; type: functional; details: ATCC 35029, 18 h; outline: as §1
[3] = test system: Enterococcus faecium; assay: Antibacterial activity against Enterococcus faecium NCTC 7171 after 18 hrs by broth microdilution method; type: functional; details: NCTC 7171, 18 h; outline: as §1
[4] = test system: Klebsiella pneumoniae; assay: Antibacterial activity against Klebsiella pneumoniae ATCC 700603 after 18 hrs by broth microdilution method; type: functional; details: ATCC 700603, 18 h; outline: as §1
[5] = test system: Pseudomonas aeruginosa; assay: Antibacterial activity against Pseudomonas aeruginosa ATCC 27853 after 18 hrs by broth microdilution method; type: functional; details: ATCC 27853, 18 h; outline: as §1
[6] = test system: Acinetobacter baumannii; assay: Antibacterial activity against Acinetobacter baumannii ATCC 17961 after 18 hrs by broth microdilution method; type: functional; details: ATCC 17961, 18 h; outline: as §1
[7] = test system: Staphylococcus aureus; assay: Antibacterial activity against Staphylococcus aureus SG 511 after 18 hrs by broth microdilution method; type: functional; details: SG 511, 18 h; outline: as §1
[8] = test system: Staphylococcus aureus; assay: Antibacterial activity against Staphylococcus aureus SG 511 in Fe(3)-supplemented Mueller-Hinton no.2 broth media assessed as diameter of growth inhibition zone after 18 to 24 hrs by agar diffusion assay; type: functional, organism-based
Outline: (§2)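 Modified Kirby–Bauer agar diffusion on Mueller–Hinton no. 2 agar, made iron-deficient with 100 μM 2,2′-bipyridine or iron-supplemented with 100 μM FeCl₃. Read-out was growth inhibition zone diameter (mm), averaged over three independent trials.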

[9] = test system: Acinetobacter baumannii; assay: Antibacterial activity against Acinetobacter baumannii ATCC 17961 in Fe(3)-supplemented Mueller-Hinton no.2 broth media assessed as diameter of growth inhibition zone after 18 to 24 hrs by agar diffusion assay; type: functional; outline: as §2
[10] = test system: Acinetobacter baumannii; assay: Antibacterial activity against Acinetobacter baumannii ATCC 17961 in Fe(3)-supplemented Mueller-Hinton no.2 broth media after 18 hrs by broth microdilution method; type: functional; details: ATCC 17961, 18 h
Outline: (§3)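 CLSI broth microdilution in cation-adjusted Mueller–Hinton no. 2 broth. The iron-deficient broth contained 100 μM 2,2′-bipyridine and the iron-supplemented broth 100 μM FeCl₃. MIC was read by visual end point, each compound in triplicate.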

[11] = test system: Acinetobacter baumannii; assay: Antibacterial activity against Acinetobacter baumannii ATCC 17961 at 0.5 mM after 18 to 24 hrs by agar diffusion assay in presence of Fe3-complex of N-[5-(3-{[4-(2,3-Dihydroxy-benzoylamino)-butyl]-[3-(2,3-dihydroxy-benzoylamino)-propyl]-carbamoyl}-propionylamino)-pentyl]-N-hydroxy-succinamic acid; type: functional, organism-based
Outline: (§4)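 Paper-strip competition on agar. LB cultures grown 18–24 h were suspended in 0.9% saline at […] (0.5 McFarland), then 0.1 mL was mixed into 34 mL MHII agar + 2,2′-bipyridine at 47 °C. Strips were soaked in 0.5 mM sideromycin or 2.0 mM siderophore (1:10 DMSO:MeOH). Plates ran 37 °C for 18–24 h and were photographed at 48 h.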

[12] = test system: Acinetobacter baumannii; assay: Antibacterial activity against Acinetobacter baumannii ATCC 17961 at 0.5 mM after 18 to 24 hrs by agar diffusion assay in presence of N-[5-(3-{[4-(2,3-Dihydroxy-benzoylamino)-butyl]-[3-(2,3-dihydroxy-benzoylamino)-propyl]-carbamoyl}-propionylamino)-pentyl]-N-hydroxy-succinamic acid; type: functional, organism-based; outline: as §4
[13] = test system: Staphylococcus aureus; assay: Antibacterial activity against Staphylococcus aureus SG 511 in Fe(3)-supplemented Mueller-Hinton no.2 broth media after 18 hrs by broth microdilution method; type: functional; details: SG 511, 18 h; outline: as §3
[14] = test system: Staphylococcus aureus; assay: Antibacterial activity against Staphylococcus aureus SG 511 in Fe(3)-deficient Mueller-Hinton no.2 broth media assessed as diameter of growth inhibition zone after 18 to 24 hrs by agar diffusion assay; type: functional, organism-based; outline: as §2
[15] = test system: Acinetobacter baumannii; assay: Antibacterial activity against Acinetobacter baumannii ATCC 17961 in Fe(3)-deficient Mueller-Hinton no.2 broth media after 18 hrs by broth microdilution method; type: functional; details: ATCC 17961, 18 h; outline: as §3
[16] = test system: Staphylococcus aureus; assay: Antibacterial activity against Staphylococcus aureus SG 511 in Fe(3)-deficient Mueller-Hinton no.2 broth media after 18 hrs by broth microdilution method; type: functional; details: SG 511, 18 h; outline: as §3
[17] = test system: Acinetobacter baumannii; assay: Antibacterial activity against Acinetobacter baumannii ATCC 17961 in Fe(3)-deficient Mueller-Hinton no.2 broth media assessed as diameter of growth inhibition zone after 18 to 24 hrs by agar diffusion assay; type: functional; outline: as §2
[18] = test system: Staphylococcus aureus; assay: Antibacterial activity against Staphylococcus aureus SG 511 at 0.5 mM after 18 to 24 hrs by agar diffusion assay in presence of N-[5-(3-{[4-(2,3-Dihydroxy-benzoylamino)-butyl]-[3-(2,3-dihydroxy-benzoylamino)-propyl]-carbamoyl}-propionylamino)-pentyl]-N-hydroxy-succinamic acid; type: functional, organism-based; outline: as §4
[19] = test system: Staphylococcus aureus; assay: Antibacterial activity against Staphylococcus aureus SG 511 at 0.5 mM after 18 to 24 hrs by agar diffusion assay in presence of Fe3-complex of N-[5-(3-{[4-(2,3-Dihydroxy-benzoylamino)-butyl]-[3-(2,3-dihydroxy-benzoylamino)-propyl]-carbamoyl}-propionylamino)-pentyl]-N-hydroxy-succinamic acid; type: functional, organism-based; outline: as §4

MIC [1] [µM] | MIC [2] [µM] | MIC [3] [µM] | MIC [4] [µM] | MIC [5] [µM] | MIC [6] [µM] | MIC [7] [µM] | MIC [10] [µM] | MIC [13] [µM] | MIC [15] [µM] | MIC [16] [µM] | SMILES | Activity [8] | diameter of the inhibition zone (DIZ) [9] [mm] | Activity [11] | Activity [12] | Activity [14] | diameter of the inhibition zone (DIZ) [17] [mm] | Activity [18] | Activity [19]
> 128 | > 128 | > 128 | > 128 | > 128 | > 128 | > 128 | – | – | – | – | O=C(O)CCC(=O)N(O)CCCCCNC(=O)CCC(=O)N(CCCCNC(=O)c1cccc(O)c1O)CCCNC(=O)c1cccc(O)c1O | – | – | – | – | – | – | – | –
2 (≈ 0.7 µg/mL) | > 128 | 32 (≈ 11.2 µg/mL) | 128 (≈ 44.8 µg/mL) | > 128 | > 128 | 1 (≈ 0.35 µg/mL) | – | – | – | – | N[C@@H](C(=O)N[C@@H]1C(=O)N2C(C(=O)O)=C(Cl)CC[C@H]12)c1ccccc1 [LORACARBEF ANHYDROUS] | – | – | – | – | – | – | – | –
> 128 | > 128 | > 128 | > 128 | > 128 | > 128 | > 128 | – | – | – | – | O=C(CCC(=O)N(CCCCNC(=O)c1cccc(O)c1O)CCCNC(=O)c1cccc(O)c1O)NCCCCCN(O)C(=O)CCC(=O)N1CCN(c2cc3c(cc2F)c(=O)c(C(=O)O)cn3C2CC2)CC1 | – | – | – | – | – | – | – | –
8 (≈ 8.4 µg/mL) | > 128 | > 128 | > 128 | > 128 | 0.125 (≈ 0.131 µg/mL) | 32 (≈ 33.6 µg/mL) | 0.5 (≈ 0.525 µg/mL) | 64 (≈ 67.2 µg/mL) | 0.0078 (≈ 0.00819 µg/mL) | 32 (≈ 33.6 µg/mL) | O=C(CCC(=O)N(CCCCNC(=O)c1cccc(O)c1O)CCCNC(=O)c1cccc(O)c1O)NCCCCCN(O)C(=O)CCC(=O)N[C@H](C(=O)N[C@@H]1C(=O)N2C(C(=O)O)=C(Cl)CC[C@H]12)c1ccccc1 | Active | 16.2 | inactive | inactive | Active | 20.6 | Active | Active

SMILES | MIC [1] [µM] | MIC [2] [µM] | MIC [3] [µM] | MIC [4] [µM] | MIC [5] [µM] | MIC [6] [µM] | MIC [7] [µM] | MIC [10] [µM] | MIC [13] [µM] | MIC [15] [µM] | MIC [16] [µM] | Activity [8] | diameter of the inhibition zone (DIZ) [9] [mm] | Activity [11] | Activity [12] | Activity [14] | diameter of the inhibition zone (DIZ) [17] [mm] | Activity [18] | Activity [19]
O=C(O)c1cn(C2CC2)c2cc(N3CCNCC3)c(F)cc2c1=O [CIPROFLOXACIN] | < 0.015 | < 0.015 | 8 (≈ 2.65 µg/mL) | 0.25 (≈ 0.0828 µg/mL) | 0.125 (≈ 0.0414 µg/mL) | 0.25 (≈ 0.0828 µg/mL) | 0.5 (≈ 0.166 µg/mL) | – | – | – | – | – | – | – | – | – | – | – | –
